≈ marks a conversion by molar mass, not a printed value. Calls of active or inactive are those of the source. No cut-off for these calls is given here. Numbered stars: 1 amine (or outer) side, 2 acyl side, 3 side chain; on linkers, the order of the positions; unused ones are H or OH. Square brackets hold non-standard residues; d marks the D form. Peptide text beside a SMILES is read from it. X1 = N=C(N)NCCC[C@H](N[*:1])C(=O)c1nc2ccc(C(=O)[*:2])cc2s1

For one data set, the target named is Prothrombin (Homo sapiens, UniProt P00734). Kind of data set: Inhibition of recombinant thrombin (unknown origin) using D-Phe-Pip-Arg-pNA as substrate preincubated for 30 mins followed by substrate addition by chromogenic assay.
Another data set deals with NCI-H596. The data set is described as follows: Antitumor activity against human NCI-H596 cells xenografted in hHGF knock in NSG mouse assessed as tumor growth inhibition at 50 mg/kg, ip administered daily for 25 days. Conditions: time 25.0 day. The class given is functional, organism-based. A general note: In xenograft studies the graft and the host belong to different species.

Data set [1] in a line: Toxicity in NSG mouse at 100 mg/kg, ip administered daily for 7 days. The class given is organism-based. To be noted: in vivo, time 7 day.
A short description of data set [2]: Half life in mouse plasma at 20 mg/kg, ip. The class given is ADME, organism-based. To be noted: in vivo, 20 mg/kg.
Data set [3] is described as follows: Solubility of compound at pH 7.4. The class given is physicochemical. Conditions: buffer.
For the next data set, the target named is Serine protease hepsin (Homo sapiens, UniProt P05981). Kind of data set: Inhibition of recombinant human C-terminal 10-His tagged hepsin (Arg45 to Leu417) expressed in mouse myeloma cells mediated pro-HGF activation preincubated for 30 mins followed by pro-HGF addition and measured after 1 hr by immunoblotting analysis. In a few lines: (§1)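 Recombinant pro-HGF (10 ng) incubated one hour with matriptase (1 nM), hepsin (10 nM) or HGFA (5 nM), with or without inhibitor. Processing detected by immunoblot with a polyclonal antibody recognizing pro-HGF and the HGF alpha and beta chains; active HGF served as positive control.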
Sequence of Serine protease hepsin (P05981 1-162 limits assumed): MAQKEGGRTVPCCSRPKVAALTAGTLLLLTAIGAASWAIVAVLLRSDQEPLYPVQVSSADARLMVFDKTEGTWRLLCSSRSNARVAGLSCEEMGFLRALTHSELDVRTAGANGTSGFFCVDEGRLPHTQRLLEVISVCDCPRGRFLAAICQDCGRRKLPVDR
Sequence of Serine protease hepsin (P05981 163-417 limits assumed): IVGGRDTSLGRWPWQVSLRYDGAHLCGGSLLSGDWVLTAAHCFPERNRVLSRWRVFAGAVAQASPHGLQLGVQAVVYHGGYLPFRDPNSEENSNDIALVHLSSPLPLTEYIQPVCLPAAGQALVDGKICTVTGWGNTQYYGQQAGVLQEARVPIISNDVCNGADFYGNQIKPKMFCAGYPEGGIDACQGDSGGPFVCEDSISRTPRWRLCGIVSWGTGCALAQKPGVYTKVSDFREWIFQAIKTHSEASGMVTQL
On the technique in general: In western blotting, separated proteins are transferred to a membrane and probed.

Data set [4] addresses T1, Hepatocyte growth factor activator serine protease (Homo sapiens) (UniProt Q04756).
T1 sequence (whole entry): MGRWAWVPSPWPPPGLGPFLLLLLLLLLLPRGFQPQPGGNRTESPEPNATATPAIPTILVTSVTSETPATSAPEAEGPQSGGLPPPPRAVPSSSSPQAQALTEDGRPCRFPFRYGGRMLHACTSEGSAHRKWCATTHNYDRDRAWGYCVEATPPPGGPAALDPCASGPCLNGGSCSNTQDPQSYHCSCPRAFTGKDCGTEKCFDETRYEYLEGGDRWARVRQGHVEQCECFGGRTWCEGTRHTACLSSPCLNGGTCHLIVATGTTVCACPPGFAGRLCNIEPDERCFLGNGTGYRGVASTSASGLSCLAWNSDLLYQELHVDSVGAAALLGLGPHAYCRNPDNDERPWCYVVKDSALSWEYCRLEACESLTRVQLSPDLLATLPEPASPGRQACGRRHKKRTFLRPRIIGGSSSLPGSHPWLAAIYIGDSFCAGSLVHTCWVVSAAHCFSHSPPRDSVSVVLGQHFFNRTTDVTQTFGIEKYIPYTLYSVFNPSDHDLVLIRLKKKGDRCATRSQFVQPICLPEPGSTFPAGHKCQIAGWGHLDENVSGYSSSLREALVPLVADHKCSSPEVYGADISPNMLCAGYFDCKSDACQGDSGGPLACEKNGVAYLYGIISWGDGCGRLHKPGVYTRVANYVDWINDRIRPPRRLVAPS
The data set is described as follows: Inhibition of recombinant human HGFA serine protease domain mediated pro-HGF activation preincubated for 30 mins followed by pro-HGF addition and measured after 1 hr by immunoblotting analysis. In a few lines: as §1

A further data set deals with HCC827. Kind of data set: Inhibition of pro-HGF stimulated wound healing in human HCC827 cells preincubated for 30 mins followed by pro-HGF stimulation and measured after 24 hrs by crystal violet staining based assay. Type of data set: functional, cell-based. In a few lines: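 HCC827 monolayers grown to confluence, serum-starved overnight, then scratched. Cells were pre-incubated 30 min with inhibitor (10 µM) and stimulated with HGF or pro-HGF for 24 h. Wells stained with crystal violet to score closure. n=3; one-way ANOVA versus pro-HGF alone.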

On to `CC(=O)N[C@@H](CO)C(=O)N[C@@H](CCCCN)C(=O)N[C@@H](CC(C)C)C(=O)N[C@@H](CCCNC(=N)N)C(=O)c1nc2ccc(C(=O)N[C@H](C(N)=O)C(C)C)cc2s1` (Ac-SKL[X1]V-NH2), for which, on Prothrombin, the IC50 came to 9 µM. For the same compound, in the data set on NCI-H596, the outcome was Active. The Activity result in data set [1] is on record as “Non-Toxic”. Also, the t1/2 in data set [2] was 2 h. In data set [3], this compound returned a solubility of 200 µM (≈ 161 µg/mL). Besides, the inhibition entry (on Serine protease hepsin; in data set [4]; with HCC827) was “Active” throughout.

As a reminder, the IC50 is the concentration needed to halve the response being measured. Broadly, the solubility is how much of the substance goes into solution per volume. Read a high solubility as much dissolved substance.

The values above are taken from ChEMBL document CHEMBL5030567, “Macrocyclic Inhibitors of HGF-Activating Serine Proteases Overcome Resistance to Receptor Tyrosine Kinase Inhibitors and Block Lung Cancer Progression” (J Med Chem, 2021).
